Assay [1] addresses T1, Peroxisome proliferator-activated receptor alpha (Homo sapiens, UniProt Q07869).
T1 sequence (Q07869 whole entry): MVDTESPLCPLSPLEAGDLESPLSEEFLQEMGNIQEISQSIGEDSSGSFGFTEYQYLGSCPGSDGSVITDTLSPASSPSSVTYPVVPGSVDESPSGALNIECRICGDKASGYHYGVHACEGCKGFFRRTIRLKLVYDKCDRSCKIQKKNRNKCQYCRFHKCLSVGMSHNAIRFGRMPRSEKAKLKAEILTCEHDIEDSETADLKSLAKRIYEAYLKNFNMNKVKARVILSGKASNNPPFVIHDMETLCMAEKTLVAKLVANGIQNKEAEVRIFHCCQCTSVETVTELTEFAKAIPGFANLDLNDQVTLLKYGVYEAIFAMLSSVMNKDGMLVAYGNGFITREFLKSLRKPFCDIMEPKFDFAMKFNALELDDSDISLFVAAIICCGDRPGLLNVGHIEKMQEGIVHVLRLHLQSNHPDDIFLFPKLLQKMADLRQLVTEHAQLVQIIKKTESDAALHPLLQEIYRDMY
The assay is described as follows: Inhibition of human Peroxisome proliferator activated receptor alpha binding.

Assay [2] has as its target T2, Peroxisome proliferator-activated receptor gamma (Homo sapiens, UniProt P37231).
T2 sequence (P37231 whole entry): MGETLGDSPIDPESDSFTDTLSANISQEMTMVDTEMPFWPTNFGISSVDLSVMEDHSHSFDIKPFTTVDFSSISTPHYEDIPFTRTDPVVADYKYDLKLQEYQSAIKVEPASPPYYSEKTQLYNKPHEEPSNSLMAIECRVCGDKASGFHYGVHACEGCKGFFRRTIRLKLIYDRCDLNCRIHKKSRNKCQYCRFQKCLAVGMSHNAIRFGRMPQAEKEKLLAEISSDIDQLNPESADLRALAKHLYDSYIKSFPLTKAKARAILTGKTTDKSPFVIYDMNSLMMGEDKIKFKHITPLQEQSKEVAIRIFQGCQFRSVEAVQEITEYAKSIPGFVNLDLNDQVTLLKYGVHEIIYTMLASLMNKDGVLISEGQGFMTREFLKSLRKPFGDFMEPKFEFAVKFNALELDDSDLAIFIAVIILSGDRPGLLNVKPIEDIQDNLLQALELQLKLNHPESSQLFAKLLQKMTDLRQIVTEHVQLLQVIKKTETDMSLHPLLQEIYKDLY
The assay is described as follows: Inhibition of human Peroxisome proliferator activated receptor gamma binding.

Assay [3] deals with T1, Peroxisome proliferator-activated receptor alpha. The assay is described as follows: Effective concentration against human Peroxisome proliferator activated receptor alpha in Gal4 transactivation assay.
For assay [4], the target named is T2, Peroxisome proliferator-activated receptor gamma. Kind of assay: Effective concentration against human Peroxisome proliferator activated receptor gamma in Gal4 transactivation assay.
Assay [5] addresses T1, Peroxisome proliferator-activated receptor alpha. Kind of assay: Effective concentration against human Peroxisome proliferator activated receptor alpha in Gal4 transactivation assay; Not active at 3 uM. In a few lines: (§1)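 Chimeric GAL4-hPPARα or GAL4-hPPARγ transactivation assay in transiently transfected COS-1 cells. Compounds were titrated up to 3 µM, the highest concentration tested. […] "Not active" means no activity at 3 µM.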

Assay [6] has as its target T2, Peroxisome proliferator-activated receptor gamma. Kind of assay: Effective concentration against human Peroxisome proliferator activated receptor gamma in Gal4 transactivation assay; Not active at 3 uM. In a few lines:
as §1

The target is the same in assay [7]. The assay is described as follows: Maximal effect against human Peroxisome proliferator activated receptor gamma in Gal4 transactivation assay. Summed up:
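Chimeric GAL4-hPPARγ transactivation assay in transiently transfected COS-1 cells. The response is given as percent at 3 µM, the mean of n = 3.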

The target in assay [8] is T3, Peroxisome proliferator-activated receptor alpha (Canis lupus familiaris, UniProt Q95N78).
T3 sequence (Q95N78 whole entry): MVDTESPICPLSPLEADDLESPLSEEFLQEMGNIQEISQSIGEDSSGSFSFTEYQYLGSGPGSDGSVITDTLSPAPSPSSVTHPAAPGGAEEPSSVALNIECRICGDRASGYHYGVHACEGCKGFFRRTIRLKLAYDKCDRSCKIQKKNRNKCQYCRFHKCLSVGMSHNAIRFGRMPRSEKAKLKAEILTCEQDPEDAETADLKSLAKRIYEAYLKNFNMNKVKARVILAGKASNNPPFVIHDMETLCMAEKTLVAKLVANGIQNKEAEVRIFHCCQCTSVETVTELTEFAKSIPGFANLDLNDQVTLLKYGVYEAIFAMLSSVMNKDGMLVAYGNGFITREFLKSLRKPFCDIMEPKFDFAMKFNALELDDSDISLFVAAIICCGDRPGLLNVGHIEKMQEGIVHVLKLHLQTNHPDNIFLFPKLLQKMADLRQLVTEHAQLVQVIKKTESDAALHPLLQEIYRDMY
Kind of assay: Agonist activity against dog Peroxisome proliferator activated receptor alpha. Format: functional. In a few lines:
(§2)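 Chimeric GAL4 fusions carrying the PPARα receptor from dog, hamster or mouse, constructed like the human transactivation assay. Run in transiently transfected COS-1 cells, with agonist activity read as EC50.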

Assay [9] deals with T4, Peroxisome proliferator-activated receptor alpha (Mus musculus, UniProt P23204).
T4 sequence (P23204 whole entry): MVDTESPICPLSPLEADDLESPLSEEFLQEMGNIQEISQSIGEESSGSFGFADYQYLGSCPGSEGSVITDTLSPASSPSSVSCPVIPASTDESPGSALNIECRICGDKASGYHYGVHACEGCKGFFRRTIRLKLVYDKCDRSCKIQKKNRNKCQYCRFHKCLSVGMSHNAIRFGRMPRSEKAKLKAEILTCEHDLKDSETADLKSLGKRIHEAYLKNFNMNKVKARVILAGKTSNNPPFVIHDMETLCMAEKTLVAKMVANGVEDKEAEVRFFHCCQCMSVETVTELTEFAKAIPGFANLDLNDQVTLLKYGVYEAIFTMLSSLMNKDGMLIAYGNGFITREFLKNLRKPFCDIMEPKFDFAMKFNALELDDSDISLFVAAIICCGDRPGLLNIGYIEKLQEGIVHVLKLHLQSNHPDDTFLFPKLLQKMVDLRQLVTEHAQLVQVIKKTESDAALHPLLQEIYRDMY
The assay is described as follows: Agonist activity against mouse Peroxisome proliferator activated receptor alpha. Type of assay: functional. Summed up:
as §2

Broadly, the IC50 is the concentration that gives 50% inhibition. Read a low IC50 as greater potency in that assay. For orientation: EC50 means the concentration needed to bring the measured effect to its halfway point. On to `CCCc1cc2c(OC)noc2c(CCC)c1OC(C)(C)C(=O)O`, for which the IC50 in assay [1] was found to be 1510 nM; in assay [2], 1620 nM. The EC50 amounted to 60 nM in assay [3] and 1100 nM in assay [4].

For the compound `CCCc1cc2c(C(F)(F)F)noc2c(CCC)c1OCC(C)(C)C(=O)O`, the IC50 in assay [1] was greater than 50000 nM; in assay [2] it was greater than 15000 nM. The EC50 result in assay [5] and in [6] was “Not Active” each time.

For the compound `CCCc1cc2c(C(F)(F)F)noc2c(CCC)c1OC(C)(C)C(=O)O`, the results for the IC50 in assay [1] and in assay [2] were 230 nM and 1580 nM, respectively. For the same compound, in assay [7], the Emax was 25%. Also, the EC50 in assay [8] came out at 550 nM; in assay [9] it was 180 nM; in [3], 300 nM.

On to `CCCc1c(OC(C)(C)C(=O)O)ccc2c(C(F)(F)F)noc12`, for which the IC50 in assay [1] and in assay [2] was greater than 10000 nM in each case. Also, the EC50 entry in [5] and in [6] was “Not Active” throughout.

Regarding `CCCc1cc2c(C(F)(F)F)noc2c(CCC)c1OC(C)C(=O)O` (configuration not stated), the IC50 in assay [1] is 1030 nM; in assay [2] it was greater than 10000 nM. In assay [7], this compound returned an Emax of 21%. This compound also showed an EC50 in assay [3] of 620 nM.

For the compound `CCCc1cc2c(C(F)(F)F)noc2c(CCC)c1OC(C)(CC)C(=O)O` (configuration not stated), the IC50 in [1] is 100 nM; in assay [2], greater than 15000 nM. In assay [7], this compound displayed an Emax of 26%. The concentration giving a half-maximal response (EC50) in [3] worked out at 750 nM.

In the case of `CCCc1cc(C(=O)CC)cc(CCC)c1OC(C)(C)C(=O)O`, the IC50 in [1] came out at 480 nM; in assay [2], 1220 nM. Besides, the 50% effective concentration (EC50) came to 10 nM in assay [3] and 1300 nM in assay [4].

`CC(C)(Oc1ccc(C(=O)c2ccc(Cl)cc2)cc1)C(=O)O` [FENOFIBRIC ACID]: the IC50 in assay [1] is 35000 nM. This compound registered an EC50 in [3] of 15000 nM.

These data come from ChEMBL document CHEMBL1143558, “Discovery of a novel series of peroxisome proliferator-activated receptor alpha/gamma dual agonists for the treatment of type 2 diabetes and dyslipidemia” (J Med Chem, 2005).
